≈ marks a conversion by molar mass, not a printed value.
What was measured:
Format in all cases: functional
Moraxella catarrhalis = assay: Antibacterial activity against Moraxella catarrhalis SR26840 clinical isolate assessed as growth inhibition by CLSI broth microdilution method
Procedure, shortened: (§1)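 MIC by CLSI broth microdilution in cation-adjusted Mueller-Hinton broth; S. pneumoniae medium supplemented with 5% lysed horse blood.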

Staphylococcus aureus [1] = assay: Antibacterial activity against Staphylococcus aureus Smith assessed as growth inhibition by CLSI broth microdilution method; procedure, shortened: as §1
Haemophilus influenzae = assay: Antibacterial activity against Haemophilus influenzae SR27914 clinical isolate assessed as growth inhibition by CLSI broth microdilution method
Procedure, shortened: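 MIC by CLSI broth microdilution using Haemophilus test medium.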

Streptococcus pneumoniae = assay: Antibacterial activity against Streptococcus pneumoniae SR26207 clinical isolate assessed as growth inhibition by CLSI broth microdilution method; procedure, shortened: as §1
Enterococcus faecium = assay: Antibacterial activity against Enterococcus faecium SR7940 clinical isolate assessed as growth inhibition by CLSI broth microdilution method; procedure, shortened: as §1
Staphylococcus aureus [2] = assay: Antibacterial activity against linezolid-resistant Staphylococcus aureus NRS271 assessed as growth inhibition by CLSI broth microdilution method
Procedure, shortened: (§2)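 MIC by CLSI broth microdilution in cation-adjusted Mueller-Hinton broth. Lowest concentration inhibiting growth taken as MIC.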

Staphylococcus aureus [3] = assay: Antibacterial activity against Staphylococcus aureus SR20549 clinical isolate assessed as growth inhibition by CLSI broth microdilution method; procedure, shortened: as §1
Enterococcus faecalis = assay: Antibacterial activity against Enterococcus faecalis SR1004 clinical isolate assessed as growth inhibition by CLSI broth microdilution method; procedure, shortened: as §1
Staphylococcus aureus [4] = assay: Antibacterial activity against methicillin-resistant Staphylococcus aureus SR3637 infected in JCL/ICR mouse systemic infection model assessed as mortality administered as iv measured over 7 days; conditions: 168 h
Procedure, shortened: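 Five-week-old male JCL/ICR mice (20–25 g), five per group. Infected intraperitoneally with 0.5 or 1.0 mL bacterial suspension (about 100× LD50). Intravenous dosing 1 h post-infection. Mortality followed 7 days; ED50 with 95% confidence limits by logit method.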

Staphylococcus aureus [5] = assay: Antibacterial activity against methicillin-resistant Staphylococcus aureus SR3637 assessed as growth inhibition by CLSI broth microdilution method; procedure, shortened: as §2
Staphylococcus aureus [6] = assay: Antibacterial activity against methicillin-resistant Staphylococcus aureus SR3637 infected in JCL/ICR mouse systemic infection model assessed as mortality administered as po measured over 7 days; conditions: 168 h
Procedure, shortened: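 Five-week-old male JCL/ICR mice (20–25 g), five per group. Infected intraperitoneally with 0.5 or 1.0 mL bacterial suspension (about 100× LD50). Oral dosing 1 h post-infection. Mortality followed 7 days; ED50 with 95% confidence limits by logit method.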

SMILES	MIC (Moraxella catarrhalis) [µg/mL]	MIC (Staphylococcus aureus [1]) [µg/mL]	MIC (Haemophilus influenzae) [µg/mL]	MIC (Streptococcus pneumoniae) [µg/mL]	MIC (Enterococcus faecium) [µg/mL]	MIC (Staphylococcus aureus [2]) [µg/mL]	MIC (Staphylococcus aureus [3]) [µg/mL]	MIC (Enterococcus faecalis) [µg/mL]	ED50 (Staphylococcus aureus [4]) [mg/kg]	MIC (Staphylococcus aureus [5]) [µg/mL]	ED50 (Staphylococcus aureus [6]) [mg/kg]
O=C(CO)N1CCN(c2ccc(N3C[C@H](CNc4ccon4)OC3=O)cc2F)CCN1	16 (≈ 36.8 µM)	2 (≈ 4.6 µM)	32 (≈ 73.7 µM)	0.5 (≈ 1.15 µM)	2 (≈ 4.6 µM)	64 (≈ 147 µM)	1 (≈ 2.3 µM)	2 (≈ 4.6 µM)			
O=C(CO)N1CCN(c2c(F)cc(N3C[C@H](Cn4ccnn4)OC3=O)cc2F)CCN1	4 (≈ 9.14 µM)	2 (≈ 4.57 µM)	8 (≈ 18.3 µM)	0.5 (≈ 1.14 µM)	1 (≈ 2.29 µM)	16 (≈ 36.6 µM)	1 (≈ 2.29 µM)	1 (≈ 2.29 µM)	1.71	1 (≈ 2.29 µM)	
O=C(CO)N1CCN(c2c(F)cc(N3C[C@H](Cn4ccnn4)OC3=O)cc2F)CCO1	8 (≈ 18.2 µM)	2 (≈ 4.56 µM)	16 (≈ 36.5 µM)	1 (≈ 2.28 µM)	2 (≈ 4.56 µM)	16 (≈ 36.5 µM)	1 (≈ 2.28 µM)	2 (≈ 4.56 µM)			
O=C1O[C@@H](Cn2ccnn2)CN1c1cc(F)c(N2CCNOCC2)c(F)c1	4 (≈ 10.5 µM)	2 (≈ 5.26 µM)	8 (≈ 21 µM)	0.5 (≈ 1.31 µM)	1 (≈ 2.63 µM)	16 (≈ 42.1 µM)	1 (≈ 2.63 µM)	2 (≈ 5.26 µM)			
O=C(CO)N1CCN(c2c(F)cc(N3C[C@H](CNc4ccon4)OC3=O)cc2F)CCN1	16 (≈ 35.4 µM)	0.5 (≈ 1.11 µM)	16 (≈ 35.4 µM)	0.125 (≈ 0.276 µM)	1 (≈ 2.21 µM)	8 (≈ 17.7 µM)	0.5 (≈ 1.11 µM)	0.25 (≈ 0.553 µM)	2.18	0.5 (≈ 1.11 µM)	2.83
O=C(CO)N1CCN(c2c(F)cc(N3C[C@H](CNc4ccon4)OC3=O)cc2F)CCO1	4 (≈ 8.82 µM)	0.5 (≈ 1.1 µM)	16 (≈ 35.3 µM)	0.25 (≈ 0.551 µM)	1 (≈ 2.21 µM)	8 (≈ 17.6 µM)	0.25 (≈ 0.551 µM)	0.5 (≈ 1.1 µM)	> 10	0.25 (≈ 0.551 µM)	
O=C1O[C@@H](CNc2ccon2)CN1c1cc(F)c(N2CCNOCC2)c(F)c1	4 (≈ 10.1 µM)	1 (≈ 2.53 µM)	16 (≈ 40.5 µM)	0.125 (≈ 0.316 µM)	1 (≈ 2.53 µM)	16 (≈ 40.5 µM)	0.5 (≈ 1.26 µM)	0.5 (≈ 1.26 µM)			
CC(=O)NC[C@H]1CN(c2ccc(N3CCNN(C(=O)CO)CC3)c(F)c2)C(=O)O1	8 (≈ 19.5 µM)	2 (≈ 4.88 µM)	16 (≈ 39.1 µM)	1 (≈ 2.44 µM)	4 (≈ 9.77 µM)	64 (≈ 156 µM)	4 (≈ 9.77 µM)	2 (≈ 4.88 µM)			
CC(=O)NC[C@H]1CN(c2cc(F)c(N3CCNN(C(=O)CO)CC3)c(F)c2)C(=O)O1	4 (≈ 9.36 µM)	1 (≈ 2.34 µM)	8 (≈ 18.7 µM)	0.25 (≈ 0.585 µM)	4 (≈ 9.36 µM)	16 (≈ 37.4 µM)	1 (≈ 2.34 µM)	2 (≈ 4.68 µM)			
